≈ marks a conversion by molar mass, not a printed value. Calls of active or inactive are those of the source. The calls are words filed in the database; no cut-off is given here.
How the values were obtained:
[1] = Cytotoxicity against human MT4 cells; assay type: cell-based
[2] = test system: Vesicular stomatitis virus; test: Antiviral activity against Vesicular stomatitis virus ATCC VR 1540 infected in African green monkey Vero 76 cells assessed as reduction of virus-plaque formation after 2 days by crystal violet staining; assay type: functional, organism-based; conditions: ATCC VR 1540, Vero, 48 h
[3] = test system: Human immunodeficiency virus 1; test: Antiviral activity against HIV1 3B infected in human MT4 cells assessed as protection against virus-induced cytopathogenicity by MTT assay; assay type: functional, organism-based; conditions: Human immunodeficiency virus 1, 3B
[4] = Cytotoxicity against bovine MDBK cells assessed as cell viability after 48 to 96 hrs by MTT assay; assay type: cell-based, Bos taurus; conditions: cattle
[5] = Antiviral activity against Bovine viral diarrhea virus 1-NADL ATCC VR-534 infected in MDBK cells assessed as protection against virus-induced cytopathogenicity after 3 to 4 days by MTT assay; assay type: functional, cell-based; conditions: Bovine viral diarrhea virus isolates and strains, ATCC VR-534, MDBK
Outline: (§1)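 Cells seeded in 96-well plates (BHK 5x10^4, MDBK 3x10^4 cells/well), grown overnight to confluence, infected at m.o.i. 0.01 (BHK for Reo-1, MDBK for BVDV); serial compound dilutions in maintenance medium with 0.5% inactivated FBS added after 1 h; viability by MTT after 3–4 days at 37°C; EC50 for 50% protection by linear regression.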

[6] = Cytotoxicity against BHK cells assessed as cell viability after 48 to 96 hrs by MTT assay; assay type: cell-based, Mesocricetus auratus; conditions: hamster
Yellow fever virus = test: Antiviral activity against Yellow fever virus 17D infected in BHK cells assessed as protection against virus-induced cytopathogenicity after 3 to 4 days by MTT assay; assay type: functional, cell-based
[7] = test system: Mammalian orthoreovirus 1; test: Antiviral activity against Reovirus type-1 ATCC VR-214 infected in BHK cells assessed as protection against virus-induced cytopathogenicity after 3 to 4 days by MTT assay; assay type: functional, cell-based; conditions: Mammalian orthoreovirus 1, ATCC VR-214, BHK; outline: as §1
[8] = Cytotoxicity against African green monkey Vero 76 cells assessed as cell viability after 48 to 96 hrs by crystal violet staining; assay type: cell-based; conditions: chlorocebus sabaeus
Coxsackievirus B5 = test: Antiviral activity against Human coxsackievirus B5 ATCC VR-29 infected in African green monkey Vero 76 cells assessed as reduction of virus-plaque formation after 3 days by crystal violet staining; assay type: functional, organism-based; conditions: Enterovirus B, ATCC VR-29, Vero, 72 h
Outline: (§2)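 Plaque reduction: Vero-76 at 2x10^5 cells/well grown to confluent monolayers, infected 2 h at 50–100 PFU/well; after removing unadsorbed virus, overlay of D-MEM, 1% inactivated FBS, 0.75% methylcellulose with or without serial compound dilutions; 3 days at 37°C, fixed and stained with crystal violet in 50% ethanol, plaques counted; EC50 by linear regression.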

Poliovirus 1 = test: Antiviral activity against Poliovirus type 1 ATCC VR-1562 infected in African green monkey Vero 76 cells assessed as reduction of virus-plaque formation after 2 days by crystal violet staining; assay type: functional, organism-based; conditions: Enterovirus C, ATCC VR-1562, Vero, 48 h
Vaccinia virus = test: Antiviral activity against Human Vaccinia virus ATCC VR-1549 infected in African green monkey Vero 76 cells assessed as reduction of virus-plaque formation after 3 days by crystal violet staining; assay type: functional, organism-based; conditions: Orthopoxvirus vaccinia, ATCC VR-1549, Vero, 72 h
Human alphaherpesvirus 1 = test: Antiviral activity against Human herpesvirus 1 KOS ATCC VR-1493 infected in African green monkey Vero 76 cells assessed as reduction of virus-plaque formation after 3 days by crystal violet staining; assay type: functional, organism-based; conditions: Human alphaherpesvirus 1, KOS ATCC VR1493, Vero, 72 h; outline: as §2
Staphylococcus aureus [9] = test: Antimicrobial activity against Staphylococcus aureus NCTC 4163 at 400 ug after 18 hrs by disc-diffusion method; assay type: functional; conditions: NCTC 4163, 18 h, read-out: IZ
Outline: (§3)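 Disc diffusion on Mueller-Hinton II agar per CLSI; 9 mm paper discs loaded with 400 µg compound from DMSO solution, dried, placed on agar; growth inhibition zone diameter read after 18 h at 35°C.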

Staphylococcus aureus [10] = test: Antimicrobial activity against Staphylococcus aureus ATCC 25923 at 400 ug after 18 hrs by disc-diffusion method; assay type: functional; conditions: ATCC 25923, 18 h, read-out: IZ; outline: as §3
Staphylococcus aureus [11] = test: Antimicrobial activity against Staphylococcus aureus ATCC 6538 at 400 ug after 18 hrs by disc-diffusion method; assay type: functional; conditions: ATCC 6538, 18 h, read-out: IZ; outline: as §3
Staphylococcus aureus [12] = test: Antimicrobial activity against Staphylococcus aureus ATCC 29213 at 400 ug after 18 hrs by disc-diffusion method; assay type: functional; conditions: ATCC 29213, 18 h, read-out: IZ; outline: as §3
[13] = test system: Staphylococcus epidermidis; test: Antimicrobial activity against Staphylococcus epidermidis ATCC 12228 at 400 ug after 18 hrs by disc-diffusion method; assay type: functional; conditions: ATCC 12228, 18 h, read-out: IZ; outline: as §3
[14] = test system: Staphylococcus epidermidis; test: Antimicrobial activity against Staphylococcus epidermidis ATCC 35984 at 400 ug after 18 hrs by disc-diffusion method; assay type: functional; conditions: ATCC 35984, 18 h, read-out: IZ; outline: as §3
Bacillus subtilis = test: Antimicrobial activity against Bacillus subtilis ATCC 6633 at 400 ug after 18 hrs by disc-diffusion method; assay type: functional; conditions: ATCC 6633, 18 h, read-out: IZ; outline: as §3
Bacillus cereus = test: Antimicrobial activity against Bacillus cereus ATCC 11778 at 400 ug after 18 hrs by disc-diffusion method; assay type: functional; conditions: ATCC 11778, 18 h, read-out: IZ; outline: as §3
Enterococcus hirae = test: Antimicrobial activity against Enterococcus hirae ATCC 10541 at 400 ug after 18 hrs by disc-diffusion method; assay type: functional; conditions: ATCC 10541, 18 h, read-out: IZ; outline: as §3
Enterococcus faecalis = test: Antimicrobial activity against Enterococcus faecalis ATCC 29212 at 400 ug after 18 hrs by disc-diffusion method; assay type: functional; conditions: for zone of inhibition at 400 µg/disc: ATCC 29212, 18 h, read-out: IZ; outline: as §3
Micrococcus luteus [15] = test: Antimicrobial activity against Micrococcus luteus ATCC 10240 at 400 ug after 18 hrs by disc-diffusion method; assay type: functional; conditions: ATCC 10240, 18 h, read-out: IZ; outline: as §3
Micrococcus luteus [16] = test: Antimicrobial activity against Micrococcus luteus ATCC 9341 at 400 ug after 18 hrs by disc-diffusion method; assay type: functional; conditions: ATCC 9341, 18 h, read-out: IZ; outline: as §3
Proteus vulgaris = test: Antimicrobial activity against Proteus vulgaris NCTC 4635 at 400 ug after 18 hrs by disc-diffusion method; assay type: functional; outline: as §3
Staphylococcus aureus [17] = test: Antimicrobial activity against Staphylococcus aureus NCTC 4163 after 18 hrs by twofold serial microdilution method; assay type: functional; conditions: NCTC 4163, 18 h
Staphylococcus aureus [18] = test: Antimicrobial activity against Staphylococcus aureus ATCC 25923 after 18 hrs by twofold serial microdilution method; assay type: functional; conditions: ATCC 25923, 18 h
Staphylococcus aureus [19] = test: Antimicrobial activity against Staphylococcus aureus ATCC 6538 after 18 hrs by twofold serial microdilution method; assay type: functional; conditions: ATCC 6538, 18 h
Staphylococcus aureus [20] = test: Antimicrobial activity against Staphylococcus aureus ATCC 29213 after 18 hrs by twofold serial microdilution method; assay type: functional; conditions: ATCC 29213, 18 h
[21] = test system: Staphylococcus epidermidis; test: Antimicrobial activity against Staphylococcus epidermidis ATCC 12228 after 18 hrs by twofold serial microdilution method; assay type: functional; conditions: ATCC 12228, 18 h
[22] = test system: Staphylococcus epidermidis; test: Antimicrobial activity against Staphylococcus epidermidis ATCC 35984 after 18 hrs by twofold serial microdilution method; assay type: functional; conditions: ATCC 35984, 18 h
[23] = test system: Mycobacterium tuberculosis; test: Antimycobacterial activity against Mycobacterium tuberculosis H37Rv ATCC 25618; assay type: functional
Outline: (§4)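 Classical test-tube successive-dilution method in Youmans' modification of Proskauer and Beck liquid medium with 10% bovine serum. Inoculum came from 14-day cultures. DMSO stock was 10 mg/mL, diluted geometrically in medium. Tubes were incubated at 37 °C. Concentrations tested were 3.1, 6.2, 12.5, 25, 50 and 100 µg/ml. MIC is the minimum concentration inhibiting growth relative to compound-free tubes.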

[24] = test system: Mycobacterium tuberculosis; test: Antimycobacterial activity against drug-sensitive Mycobacterium tuberculosis Spec. 192; assay type: functional; outline: as §4

Row | Structure (SMILES) | CC50 [1] [µM] | EC50 [2] [µM] | EC50 [3] [µM] | CC50 [4] [µM] | EC50 [5] [µM] | CC50 [6] [µM] | EC50 (Yellow fever virus) [µM] | EC50 [7] [µM] | CC50 [8] [µM] | EC50 (Coxsackievirus B5) [µM] | EC50 (Poliovirus 1) [µM] | EC50 (Vaccinia virus) [µM] | EC50 (Human alphaherpesvirus 1) [µM] | zone of inhibition at 400 µg/disc (Staphylococcus aureus [9]) [mm] | zone of inhibition at 400 µg/disc (Staphylococcus aureus [10]) [mm] | zone of inhibition at 400 µg/disc (Staphylococcus aureus [11]) [mm] | zone of inhibition at 400 µg/disc (Staphylococcus aureus [12]) [mm] | zone of inhibition at 400 µg/disc [13] [mm] | zone of inhibition at 400 µg/disc [14] [mm] | zone of inhibition at 400 µg/disc (Bacillus subtilis) [mm] | also measured
1 | Fc1ccc(NC(=S)Nc2cccc(C(F)(F)F)c2)cc1 | 31 | > 40 | > 31 | 41 | > 41 | 26 | > 26 | > 26 | 40 | > 40 | > 40 | > 40 | > 40 | 27 | 23 | 25 | 25 | 26 | 25 | 25 | zone of inhibition at 400 µg/disc (Bacillus cereus): 23 mm; zone of inhibition at 400 µg/disc (Enterococcus hirae): 30 mm; zone of inhibition at 400 µg/disc (Enterococcus faecalis): 20 mm; zone of inhibition at 400 µg/disc (Micrococcus luteus [15]): 28 mm; zone of inhibition at 400 µg/disc (Micrococcus luteus [16]): 28 mm; zone of inhibition at 400 µg/disc (Proteus vulgaris; NCTC 4635, 18 h, read-out: IZ): 14 mm; MIC (Staphylococcus aureus [17]): 8 µg/mL (≈ 25.5 µM); MIC (Staphylococcus aureus [18]): 8 µg/mL (≈ 25.5 µM); MIC (Staphylococcus aureus [19]): 16 µg/mL (≈ 50.9 µM); MIC (Staphylococcus aureus [20]): 16 µg/mL (≈ 50.9 µM); MIC [21]: 16 µg/mL (≈ 50.9 µM); MIC [22]: 16 µg/mL (≈ 50.9 µM); MIC [23]: 25 µg/mL (≈ 79.5 µM); MIC [24]: 25 µg/mL (≈ 79.5 µM)
2 | CCNC(=S)Nc1cccc(C(F)(F)F)c1 | > 100 | > 100 | > 100 | > 100 | > 100 | > 100 | > 100 | > 100 | > 100 | > 100 | > 100 | > 100 | > 100 | 14 | 15 | 14 | 19 | 14 | 13 | 15 | zone of inhibition at 400 µg/disc (Bacillus cereus): 15 mm; zone of inhibition at 400 µg/disc (Enterococcus hirae): 13 mm; inhibition zone (IZ) (Enterococcus faecalis): inactive; zone of inhibition at 400 µg/disc (Micrococcus luteus [15]): 13 mm; zone of inhibition at 400 µg/disc (Micrococcus luteus [16]): 13 mm; inhibition zone (IZ) (Proteus vulgaris): inactive; MIC (Staphylococcus aureus [17]): 256 µg/mL (≈ 1030 µM); MIC (Staphylococcus aureus [18]): 128 µg/mL (≈ 516 µM); MIC (Staphylococcus aureus [19]): 256 µg/mL (≈ 1030 µM); MIC (Staphylococcus aureus [20]): 256 µg/mL (≈ 1030 µM); MIC [21]: 256 µg/mL (≈ 1030 µM); MIC [22]: 512 µg/mL (≈ 2060 µM); MIC [23]: > 100 µg/mL; MIC [24]: > 100 µg/mL
3 | COc1cccc(NC(=S)Nc2cccc(C(F)(F)F)c2)c1 | 26 | > 20 | > 26 | 52 | > 52 | 12 | > 12 | > 12 | 20 | > 20 | > 20 | > 20 | > 20 | 20 | 20 | 23 | 22 | 22 | 21 | 20 | zone of inhibition at 400 µg/disc (Bacillus cereus): 19 mm; zone of inhibition at 400 µg/disc (Enterococcus hirae): 12 mm; zone of inhibition at 400 µg/disc (Enterococcus faecalis): 13 mm; zone of inhibition at 400 µg/disc (Micrococcus luteus [15]): 19 mm; zone of inhibition at 400 µg/disc (Micrococcus luteus [16]): 24 mm; inhibition zone (IZ) (Proteus vulgaris): inactive; MIC (Staphylococcus aureus [17]): 32 µg/mL (≈ 98.1 µM); MIC (Staphylococcus aureus [18]): 32 µg/mL (≈ 98.1 µM); MIC (Staphylococcus aureus [19]): 32 µg/mL (≈ 98.1 µM); MIC (Staphylococcus aureus [20]): 32 µg/mL (≈ 98.1 µM); MIC [21]: 32 µg/mL (≈ 98.1 µM); MIC [22]: 32 µg/mL (≈ 98.1 µM); MIC [23]: > 100 µg/mL; MIC [24]: > 100 µg/mL

From ChEMBL document CHEMBL3616436, “Synthesis, cytotoxicity and antimicrobial activity of thiourea derivatives incorporating 3-(trifluoromethyl)phenyl moiety” (Eur J Med Chem, 2015)
